Measurements taken from ChEMBL document CHEMBL1124364, “3-Sulfonyl-1-carba-1-dethiacephems” (1989).
≈ marks a conversion by molar mass, not a printed value.

Legend:
Assay type in all cases: functional
Klebsiella [1] = experiment: Minimum inhibitory concentration against Klebsiella (X26)
Method in brief: (§1)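 Agar dilution: compounds diluted in 0.1 M phosphate buffer pH 7.0 and incorporated into Mueller-Hinton agar with 1% Bacto-Supplement C at 50 °C. Fresh overnight cultures diluted to about 1×10^4 cells/µL; 1 µL spotted on plates. Incubated overnight at 35 °C in ambient air. MIC taken as the lowest concentration preventing visible growth.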

Salmonella = experiment: Minimum inhibitory concentration against Salmonella (X514); method in brief: as §1
Pseudomonas aeruginosa = experiment: Minimum inhibitory concentration against Pseudomonas aeruginosa (X528); method in brief: as §1
Streptococcus pyogenes = experiment: Minimum inhibitory concentration against Streptococcus pyogenes (C203); method in brief: as §1
Staphylococcus aureus = experiment: Minimum inhibitory concentration against Staphylococcus aureus (X1.1); method in brief: as §1
Streptococcus pneumoniae = experiment: Minimum inhibitory concentration against Streptococcus pneumoniae (PARK); method in brief: as §1
Morganella morganii = experiment: Minimum inhibitory concentration against Proteus morganii (PR 15); method in brief: as §1
Enterobacter cloacae [2] = experiment: Minimum inhibitory concentration against Enterobacter cloacae (265A beta-lactamase containing); method in brief: as §1
Enterobacter cloacae [3] = experiment: Minimum inhibitory concentration against Enterobacter cloacae (EB5); method in brief: as §1
Klebsiella [4] = experiment: Minimum inhibitory concentration against Klebsiella (KAE beta-lactamase containing); method in brief: as §1
Escherichia coli [5] = experiment: Minimum inhibitory concentration against Escherichia coli (EC14); method in brief: as §1
[6] = tested on: Staphylococcus epidermidis; experiment: Minimum inhibitory concentration against Staphylococcus epidermidis (222); method in brief: as §1
Providencia rettgeri = experiment: Minimum inhibitory concentration against Proteus rettgeri (C24); method in brief: as §1
Escherichia coli [7] = experiment: Minimum inhibitory concentration against Escherichia coli (TEM beta-lactamase containing); method in brief: as §1
Haemophilus influenzae = experiment: Minimum inhibitory concentration against Haemophilus influenzae (C.L.); method in brief: as §1
[8] = Pseudomonas aeruginosa, read-out: MIC
[9] = Streptococcus pyogenes, read-out: MIC
[10] = Staphylococcus aureus, read-out: MIC
[11] = Streptococcus pneumoniae, read-out: MIC
[12] = Morganella morganii, read-out: MIC
[13] = Enterobacter cloacae, read-out: MIC
[14] = Escherichia coli, read-out: MIC
[15] = Staphylococcus epidermidis, read-out: MIC
[16] = Providencia rettgeri, read-out: MIC
[17] = Haemophilus influenzae, read-out: MIC

Row | MIC (Klebsiella [1]; Klebsiella, read-out: MIC) | MIC (Salmonella; Salmonella, read-out: MIC) | MIC (Pseudomonas aeruginosa; [8]) | MIC (Streptococcus pyogenes; [9]) | MIC (Staphylococcus aureus; [10]) | MIC (Streptococcus pneumoniae; [11]) | MIC (Morganella morganii; [12]) | MIC (Enterobacter cloacae [2]; [13]) | MIC (Enterobacter cloacae [3]; [13]) | MIC (Klebsiella [4]; Klebsiella, read-out: MIC) | MIC (Escherichia coli [5]; [14]) | MIC [6, 15] | MIC (Providencia rettgeri; [16]) | MIC (Escherichia coli [7]; [14]) | MIC (Haemophilus influenzae; [17]) | SMILES | further results
1 |  |  |  |  |  |  |  |  |  |  |  |  |  |  |  | CS(=O)(=O)C1=C(C(=O)O)N2C(=O)[C@@H](NC(=O)COc3ccccc3)[C@H]2SC1 (stereo in doubt; 7 (1-S)) | MIC (Klebsiella [1]): 8 µg/mL (≈ 19.4 µM); MIC (Salmonella): 64 µg/mL (≈ 155 µM); MIC (Pseudomonas aeruginosa): 128 µg/mL (≈ 310 µM); MIC (Streptococcus pyogenes): 0.125 µg/mL (≈ 0.303 µM); MIC (Staphylococcus aureus): 0.25 µg/mL (≈ 0.606 µM); MIC (Streptococcus pneumoniae): 0.25 µg/mL (≈ 0.606 µM); MIC (Morganella morganii): 128 µg/mL (≈ 310 µM); MIC (Enterobacter cloacae [2]): 128 µg/mL (≈ 310 µM); MIC (Enterobacter cloacae [3]): 128 µg/mL (≈ 310 µM); MIC (Klebsiella [4]): 128 µg/mL (≈ 310 µM); MIC (Escherichia coli [5]): 64 µg/mL (≈ 155 µM); MIC [6]: 0.25 µg/mL (≈ 0.606 µM); MIC (Providencia rettgeri): 128 µg/mL (≈ 310 µM); MIC (Escherichia coli [7]): 128 µg/mL (≈ 310 µM); MIC (Haemophilus influenzae): 1 µg/mL (≈ 2.42 µM)
2 | 2 µg/mL (≈ 3.91 µM) | 0.5 µg/mL (≈ 0.977 µM) | > 128 µg/mL | 0.015 µg/mL (≈ 0.0293 µM) | 4 µg/mL (≈ 7.82 µM) | 0.03 µg/mL (≈ 0.0586 µM) | 64 µg/mL (≈ 125 µM) | > 128 µg/mL | 8 µg/mL (≈ 15.6 µM) | > 128 µg/mL | 2 µg/mL (≈ 3.91 µM) | 16 µg/mL (≈ 31.3 µM) | 64 µg/mL (≈ 125 µM) | 128 µg/mL (≈ 250 µM) | 1 µg/mL (≈ 1.95 µM) | CO/N=C(/C(=O)N[C@@H]1C(=O)N2C(C(=O)O)=C(S(=O)(=O)c3cccs3)CC[C@H]12)c1csc(N)n1 | 
3 | 0.06 µg/mL (≈ 0.128 µM) | 0.125 µg/mL (≈ 0.266 µM) | > 128 µg/mL | 0.015 µg/mL (≈ 0.0319 µM) | 4 µg/mL (≈ 8.52 µM) | 0.03 µg/mL (≈ 0.0639 µM) | 2 µg/mL (≈ 4.26 µM) | > 128 µg/mL | 0.5 µg/mL (≈ 1.06 µM) | > 128 µg/mL | 0.06 µg/mL (≈ 0.128 µM) | 8 µg/mL (≈ 17 µM) | 1 µg/mL (≈ 2.13 µM) | 0.5 µg/mL (≈ 1.06 µM) | 0.25 µg/mL (≈ 0.532 µM) | CO/N=C(/C(=O)N[C@@H]1C(=O)N2C(C(=O)O)=C(S(=O)(=O)C3CC3)CC[C@H]12)c1csc(N)n1 | 
4 | 0.125 µg/mL (≈ 0.265 µM) | 0.125 µg/mL (≈ 0.265 µM) | > 128 µg/mL | 0.03 µg/mL (≈ 0.0636 µM) | 8 µg/mL (≈ 17 µM) | 0.03 µg/mL (≈ 0.0636 µM) | 2 µg/mL (≈ 4.24 µM) | > 128 µg/mL | 1 µg/mL (≈ 2.12 µM) | > 128 µg/mL | 0.125 µg/mL (≈ 0.265 µM) | 8 µg/mL (≈ 17 µM) | 4 µg/mL (≈ 8.48 µM) | 1 µg/mL (≈ 2.12 µM) | 0.25 µg/mL (≈ 0.53 µM) | CCCS(=O)(=O)C1=C(C(=O)O)N2C(=O)[C@@H](NC(=O)/C(=N/OC)c3csc(N)n3)[C@H]2CC1 | 
5 | 1 µg/mL (≈ 1.98 µM) | 0.25 µg/mL (≈ 0.495 µM) | > 128 µg/mL | 1 µg/mL (≈ 1.98 µM) | 8 µg/mL (≈ 15.8 µM) | 0.06 µg/mL (≈ 0.119 µM) | > 128 µg/mL | > 128 µg/mL | 8 µg/mL (≈ 15.8 µM) | > 128 µg/mL | 2 µg/mL (≈ 3.96 µM) | 16 µg/mL (≈ 31.6 µM) | 1 µg/mL (≈ 1.98 µM) | 8 µg/mL (≈ 15.8 µM) | 0.25 µg/mL (≈ 0.495 µM) | CO/N=C(/C(=O)N[C@@H]1C(=O)N2C(C(=O)O)=C(S(=O)(=O)c3ccccc3)CC[C@H]12)c1csc(N)n1 | 

Row | SMILES | MIC (Klebsiella [1]; Klebsiella, read-out: MIC) | MIC (Salmonella; Salmonella, read-out: MIC) | MIC (Pseudomonas aeruginosa; [8]) | MIC (Streptococcus pyogenes; [9]) | MIC (Staphylococcus aureus; [10]) | MIC (Streptococcus pneumoniae; [11]) | MIC (Morganella morganii; [12]) | MIC (Enterobacter cloacae [2]; [13]) | MIC (Enterobacter cloacae [3]; [13]) | MIC (Klebsiella [4]; Klebsiella, read-out: MIC) | MIC (Escherichia coli [5]; [14]) | MIC [6, 15] | MIC (Providencia rettgeri; [16]) | MIC (Escherichia coli [7]; [14]) | MIC (Haemophilus influenzae; [17]) | further results
6 | CO/N=C(\C(=O)N[C@@H]1C(=O)N2C(C(=O)O)=C(COC(C)=O)CS[C@H]12)c1csc(N)n1 [CEFOTAXIME] | 0.008 µg/mL (≈ 0.0176 µM) | 0.03 µg/mL (≈ 0.0659 µM) | 32 µg/mL (≈ 70.3 µM) | 0.015 µg/mL (≈ 0.0329 µM) | 2 µg/mL (≈ 4.39 µM) | 0.015 µg/mL (≈ 0.0329 µM) | 0.25 µg/mL (≈ 0.549 µM) | 32 µg/mL (≈ 70.3 µM) | 0.125 µg/mL (≈ 0.274 µM) | 2 µg/mL (≈ 4.39 µM) | 0.03 µg/mL (≈ 0.0659 µM) | 2 µg/mL (≈ 4.39 µM) | 0.125 µg/mL (≈ 0.274 µM) | 0.03 µg/mL (≈ 0.0659 µM) | 0.015 µg/mL (≈ 0.0329 µM) | 
7 | N[C@@H](C(=O)N[C@@H]1C(=O)N2C(C(=O)O)=C(Cl)CS[C@H]12)c1ccccc1 [CEFACLOR ANHYDROUS] | 0.25 µg/mL (≈ 0.68 µM) | 2 µg/mL (≈ 5.44 µM) | > 128 µg/mL | 0.25 µg/mL (≈ 0.68 µM) | 2 µg/mL (≈ 5.44 µM) | 1 µg/mL (≈ 2.72 µM) | > 128 µg/mL | > 128 µg/mL | 16 µg/mL (≈ 43.5 µM) | > 128 µg/mL | 0.5 µg/mL (≈ 1.36 µM) | 4 µg/mL (≈ 10.9 µM) | 64 µg/mL (≈ 174 µM) | 1 µg/mL (≈ 2.72 µM) | 2 µg/mL (≈ 5.44 µM) | 
